Measured values taken from ChEMBL document CHEMBL1123502, “Synthesis of [[(naphthalenylmethoxy)- and [[(quinolinylmethoxy)phenyl]amino]oxoalkanoic acid esters. A novel series of leukotriene D4 antagonists and 5-lipoxygenase inhibitors” (J Med Chem, 1986).

Columns and labels:
[1] = target: T1, Cyclooxygenase (Rattus norvegicus, UniProt P35355+Q63921); assay: In vitro inhibition of rat polymorphonuclear leukocyte (PMN) Prostaglandin G/H synthase; assay type: protein assay
T1 sequence (P35355 whole entry): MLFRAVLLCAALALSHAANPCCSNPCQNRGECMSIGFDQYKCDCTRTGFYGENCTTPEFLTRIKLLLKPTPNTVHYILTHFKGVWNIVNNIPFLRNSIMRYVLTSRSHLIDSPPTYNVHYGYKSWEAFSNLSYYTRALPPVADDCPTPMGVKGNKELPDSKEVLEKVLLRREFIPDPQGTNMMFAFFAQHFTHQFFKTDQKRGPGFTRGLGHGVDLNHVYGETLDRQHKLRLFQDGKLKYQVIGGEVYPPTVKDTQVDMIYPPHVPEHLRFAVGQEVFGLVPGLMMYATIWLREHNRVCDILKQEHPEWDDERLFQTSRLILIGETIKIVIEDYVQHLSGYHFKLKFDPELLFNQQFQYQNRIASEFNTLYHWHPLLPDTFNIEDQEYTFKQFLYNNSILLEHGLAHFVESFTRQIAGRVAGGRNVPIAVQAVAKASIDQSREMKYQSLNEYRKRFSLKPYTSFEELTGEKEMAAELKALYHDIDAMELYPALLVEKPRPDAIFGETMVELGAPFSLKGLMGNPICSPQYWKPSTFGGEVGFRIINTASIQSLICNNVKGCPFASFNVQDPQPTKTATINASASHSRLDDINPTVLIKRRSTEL
T1 sequence (Q63921 whole entry): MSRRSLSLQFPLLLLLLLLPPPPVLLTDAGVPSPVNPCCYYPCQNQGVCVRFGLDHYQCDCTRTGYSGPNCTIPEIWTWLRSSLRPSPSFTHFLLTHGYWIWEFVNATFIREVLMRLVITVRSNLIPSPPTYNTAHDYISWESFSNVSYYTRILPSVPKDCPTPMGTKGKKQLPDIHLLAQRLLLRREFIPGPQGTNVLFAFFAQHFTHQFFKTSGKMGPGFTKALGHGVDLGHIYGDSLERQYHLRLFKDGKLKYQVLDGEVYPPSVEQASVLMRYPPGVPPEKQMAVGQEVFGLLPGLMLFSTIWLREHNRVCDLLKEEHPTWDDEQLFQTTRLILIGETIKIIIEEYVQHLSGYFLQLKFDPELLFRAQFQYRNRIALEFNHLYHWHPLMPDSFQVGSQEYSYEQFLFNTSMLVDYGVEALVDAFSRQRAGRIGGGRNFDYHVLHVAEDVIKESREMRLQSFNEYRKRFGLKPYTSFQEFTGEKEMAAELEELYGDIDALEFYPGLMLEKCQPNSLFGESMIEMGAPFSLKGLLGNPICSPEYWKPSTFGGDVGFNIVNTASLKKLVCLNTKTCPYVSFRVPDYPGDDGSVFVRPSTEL
In short: (§1)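 Peritoneal PMNs came from female Wistar rats 24 h after ip 6% glycogen. Cells at 2×10^7/mL in HBSS with Ca2+/Mg2+ and 10 mM L-cysteine were preincubated with drug or vehicle for 10 min at 37 °C. The reaction was stopped with ice-cold water and acidified to pH 3.5, and LO and CO products were ether-extracted. IC50 per metabolite came from nonlinear regression.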

[2] = target: T2, Polyunsaturated fatty acid 5-lipoxygenase (Rattus norvegicus, UniProt P12527); assay: Inhibition of rat polymorphonuclear leukocyte (PMN) 5-Lipoxygenase in vitro; in short: as §1
T2 sequence (P12527 whole entry): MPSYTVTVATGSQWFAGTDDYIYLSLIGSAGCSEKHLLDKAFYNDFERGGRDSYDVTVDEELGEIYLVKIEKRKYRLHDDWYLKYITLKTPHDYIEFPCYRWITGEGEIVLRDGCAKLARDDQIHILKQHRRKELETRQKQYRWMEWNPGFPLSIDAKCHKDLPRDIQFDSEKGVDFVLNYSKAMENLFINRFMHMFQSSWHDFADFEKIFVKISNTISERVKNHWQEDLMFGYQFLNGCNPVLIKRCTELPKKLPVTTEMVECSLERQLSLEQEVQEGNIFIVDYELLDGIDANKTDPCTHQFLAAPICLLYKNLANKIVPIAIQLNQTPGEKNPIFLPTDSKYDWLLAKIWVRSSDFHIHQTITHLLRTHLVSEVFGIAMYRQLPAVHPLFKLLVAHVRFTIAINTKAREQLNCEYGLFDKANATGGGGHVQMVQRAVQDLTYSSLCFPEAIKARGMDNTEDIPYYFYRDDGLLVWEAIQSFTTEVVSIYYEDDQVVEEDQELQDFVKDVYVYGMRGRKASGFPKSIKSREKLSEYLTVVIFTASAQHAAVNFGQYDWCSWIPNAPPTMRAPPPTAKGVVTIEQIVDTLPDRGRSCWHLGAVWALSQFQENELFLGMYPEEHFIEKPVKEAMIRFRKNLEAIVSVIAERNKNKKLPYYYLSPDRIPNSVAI

[3] = test system: Cavia porcellus; assay: Compound was evaluated in vivo for the percent inhibition of Ovalbumin-induced (OA) bronchospasm in guinea pig at dose of 50 mg/kg id; assay type: functional; conditions: route intraduodenal
In short: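 Male Hartley guinea pigs (350-600 g) were sensitized with ovalbumin (5 mg ip plus 5 mg sc) and used 3-5 weeks later. They were anesthetized with pentobarbital, ventilated, and given indomethacin (10 mg/kg iv, 9 min before challenge) and chlorpheniramine (1.0 mg/kg iv, 1 min later). Drug was given id (or as noted) 10 min before 1% aerosolized ovalbumin; controls received saline. Overflow volume at 1, 3 and 5 min was taken as % of maximal bronchoconstriction and converted to % inhibition.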

[4] = In vivo inhibition of LTD4-induced bronchospasm in guinea pig at dose of 50 mg/kg; conditions: Cavia porcellus
[5] = target: T3, Polyunsaturated fatty acid 5-lipoxygenase (Rattus norvegicus) (UniProt P12527); assay: In vitro inhibition of rat polymorphonuclear leukocyte (PMN) 5-Lipoxygenase at 100 uM
T3 sequence (whole entry): T2 sequence (P12527 whole entry)

[6] = target: Cyclooxygenase (Rattus norvegicus) (UniProt P35355+Q63921); assay: In vitro inhibition of rat polymorphonuclear leukocyte (PMN) Prostaglandin G/H synthase at 100 uM
[7] = organism: Cavia porcellus; assay: Compound was evaluated for its effect on LTC4-induced contraction of guinea pig trachea; percentage of maximal response of tissue to carbachol; assay type: functional
In short: (§2)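 Isolated guinea pig tracheal spiral strips were contracted with LTC4 or LTD4, with antagonist at 3×10^-6 M versus untreated control. Responses are expressed as percentage of the tissue's maximal response to carbachol (1 mM). Potency is given as -log of the agonist concentration (M) giving a half-maximal response. pKB = -log([B]/(dose ratio - 1)), where dose ratio = treated ED50 ÷ control ED50. Control vs treated compared by unpaired Student's t test.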

[8] = organism: Cavia porcellus; assay: Compound was evaluated for its effect on LTD4-induced contraction of guinea pig trachea; assay type: functional; in short: as §2
[9] = organism: Cavia porcellus; assay: Compound was evaluated for its effect on LTC4-induced contraction of guinea pig trachea; assay type: functional; in short: as §2
[10] = organism: Cavia porcellus; assay: Compound was evaluated for its effect on LTD4-induced contraction of guinea pig trachea; percentage of maximal response of tissue to carbachol; assay type: functional; in short: as §2

| SMILES | IC50 [2] | inhibition in vivo at 50 mg/kg [3] | inhibition [4] | inhibition [6] | other results |
| --- | --- | --- | --- | --- | --- |
| COC(=O)CCC(=O)N(O)c1cccc(OCc2ccc3ccccc3c2)c1 | 0.6 µM | 18% |  |  | IC50 [1]: 7.4 µM |
| COC(=O)CCC(=O)Nc1cccc(Oc2ccc3ccccc3n2)c1 | 26 µM | -55% | 29% |  |  |
| O=C(O)CCC(=O)Nc1cccc(OCc2ccc3ccccc3n2)c1 |  | -20% | 66% |  | inhibition [5]: < 50% |
| COC(=O)CC(=O)Nc1cccc(OCc2ccc3ccccc3n2)c1 | 24.6 µM | 57% |  | < 50% |  |
| COC(=O)C(=O)Nc1cccc(OCc2ccc3ccccc3c2)c1 | 6.9 µM |  | -1% | < 50% |  |
| COC(=O)CCNC(=O)c1cccc(OCc2ccc3ccccc3n2)c1 | 35.2 µM |  | -3% |  |  |
| COC(=O)CCC(=O)N(O)c1cccc(COc2ccc3ccccc3c2)c1 | 0.86 µM |  | 5% |  | IC50 [1]: 6.1 µM |
| COC(=O)CCNC(=O)c1cccc(OCc2ccc3ccccc3c2)c1 | 29.5 µM |  |  | < 50% |  |
| COC(=O)CCC(=O)Nc1cc(OCc2ccc3ccccc3n2)ccc1C | 7.6 µM |  | 23% | < 50% |  |
| COC(=O)CCC(=O)Nc1ccc(OCc2ccc3ccccc3n2)cc1 | 2.6 µM |  | -7% | < 50% |  |
| COC(=O)CCCC(=O)Nc1cccc(OCc2ccc3ccccc3n2)c1 | 10.4 µM |  |  |  |  |
| N#CCCNC(=O)c1cccc(OCc2ccc3ccccc3c2)c1 |  |  |  |  | inhibition [5]: < 50% |
| COC(=O)CCC(=O)Nc1cccc(OCc2ccc3ccccc3n2)c1C | 15.5 µM |  |  | < 50% |  |
| COC(=O)CCC(=O)N(C)c1cccc(OCc2ccc3ccccc3n2)c1 | 14 µM | 2% | 48% | < 50% |  |
| CCCCCC(O)c1cccc(OCc2ccc3ccccc3n2)c1 (stereo unspecified) |  |  |  | < 50% |  |
| COC(=O)CCC(=O)Nc1cccc(OCc2ccc3ccc(C)cc3n2)c1 |  |  | -6.1% | < 50% | inhibition [5]: < 50% |

| SMILES | IC50 [2] | inhibition in vivo at 50 mg/kg [3] | inhibition [4] | inhibition [6] | other results |
| --- | --- | --- | --- | --- | --- |
| CCOC(=O)CC(=O)Nc1cccc(OCc2ccc3ccccc3n2)c1 | 19 µM | 67% |  | < 50% |  |
| COC(=O)CCCC(=O)Nc1cccc(OCc2ccc3ccccc3c2)c1 | 12.6 µM |  | 5% |  |  |
| COC(=O)CCC(=O)Nc1ccccc1OCc1ccc2ccccc2c1 | 86.2 µM |  |  | < 50% |  |
| COC(=O)CCC(=O)Nc1cccc(OCc2ccc3ccccc3n2)c1C#N |  |  | -6% | < 50% | inhibition [5]: < 50% |
| O=C(O)CCNC(=O)c1cccc(COc2ccc3ccccc3c2)c1 |  |  | 2% |  | inhibition [5]: < 50% |
| COC(=O)CCC(=O)Nc1cccc(OCc2ccc3ccccc3n2)c1 | 28 µM | 43% | 86% | < 50% |  |
| COC(=O)CC(=O)Nc1cccc(OCc2ccc3ccccc3c2)c1 | 9.5 µM |  |  | < 50% |  |
| COC(=O)CCC(=O)Nc1cccc(OCc2cccc3cccnc23)c1 |  |  |  |  | inhibition [5]: < 50% |
| COC(=O)CCNC(=O)c1cccc(COc2ccc3ccccc3c2)c1 | 60.5 µM |  | -6% |  |  |
| COC(=O)CCC(=O)Nc1ccc(OCc2ccc3ccccc3c2)cc1 |  |  | 12% |  | inhibition [5]: < 50% |
| O=C(O)CCNC(=O)c1cccc(OCc2ccc3ccccc3c2)c1 |  |  | 10% |  | inhibition [5]: < 50% |
| COC(=O)C(=O)Nc1cccc(OCc2ccc3ccccc3n2)c1 | 5.3 µM |  | -2% | < 50% |  |
| CCOC(=O)CCC(=O)Nc1cccc(OCc2ccc3ccccc3n2)c1 | 12.6 µM | 6% | 95% | < 50% |  |
| O=C(O)CCC(=O)N(O)c1cccc(OCc2ccc3ccccc3c2)c1 | 15.7 µM | -35% |  |  |  |
| COC(=O)CCC(=O)N(O)c1cccc(OCc2ccc3ccccc3n2)c1 | 1.4 µM | 76% | 97% |  | Max contractility [7]: 77%; -Log ED50 [8]: 7.79; pKB [8]: 5.33; IC50 [1]: 40 µM; -Log ED50 [9]: 7.5; pKB [9]: 5.35; Max contractility [10]: 63% |
| COC(=O)CCC(=O)Nc1cccc(COc2ccc3ccccc3c2)c1 | 1.91 µM |  |  | < 50% |  |
